Blank lines part the entries; values can stand above or below the compound they belong to.
Columns and labels:
[1] = target: CSF‐1R (Homo sapiens, UniProt P07333); format: cell-based; details: CSF‐1R‐transfected 293A cells, M‐CSF 100 ng/mL, western blot
Procedure, shortened: (§1)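 Cells (1.5 × 10⁶) were seeded for 24 h, then serum-starved overnight. They were pretreated 1 h with test compound and stimulated with 100 ng/mL ligand for 15 min: rhM‐CSF for CSF‐1R‐transfected 293A (DMEM, 10% FBS) and VEGF165 for HUVEC. Whole-cell lysates were immunoblotted for phospho-CSF1R or phospho-VEGFR2, with total receptor and β‐actin as internal controls.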

[2] = system: MGC‐803; assay: Tumor xenograft model; format: in vivo, BALB/c athymic mice; details: MGC‐803 xenograft; for tumor growth: oral once daily
[3] = system: HUVEC; assay: Tube formation assay; format: cell-based, human; details: HUVEC on Matrigel, 1.5 or 5 μM, 24 h, vs control
Procedure, shortened: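 HUVEC were maintained in endothelial cell medium with 5% FBS, heparin (50 μg/mL) and ECGS (50 μg/mL). Matrigel was polymerised 45 min at 37°C. 4 × 10⁴ cells in complete medium were seeded onto it with vehicle or test compound and incubated 24 h. Networks were imaged by light microscopy and scored as mean loops per field and total branch length (pixels). Results are mean ± SD of five experiments; t-test versus vehicle.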

[4] = system: human blood‐derived monocytes; details: M‐CSF 100 ng/mL, 6 days, 0.3 μM
[5] = system: SMMC‐7721; assay: Tumor xenograft model; format: in vivo, BALB/c athymic mice; details: SMMC‐7721 xenograft, oral once daily
Procedure, shortened: (§2)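 Subjects were 6-week-old female BALB/c athymic mice. Tumour cells in 200 μL serum-free medium were implanted s.c. At 100–150 mm³, mice were randomised (n = 8/group) and dosed by oral gavage once daily with test compound in 0.5% CMC‐Na, sunitinib or vehicle. Doses were 2.5–20 mg/kg for HCT‐8 and SMMC‐7721, and 5–40 mg/kg for A549. Volumes were measured every 3–4 days over 33 or 43 days. Percent TGI at last treatment was computed versus vehicle.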

[6] = system: HCT‐8; assay: Tumor xenograft model; format: in vivo, BALB/c athymic mice; details: HCT‐8 xenograft, oral once daily
Procedure, shortened: as §2

[7] = target: PLK3 (Homo sapiens, UniProt Q9H4B4); assay: Kinase inhibition assay; details: Biochemical IC50, cell-free
Sequence of PLK3 (Q9H4B4 whole entry): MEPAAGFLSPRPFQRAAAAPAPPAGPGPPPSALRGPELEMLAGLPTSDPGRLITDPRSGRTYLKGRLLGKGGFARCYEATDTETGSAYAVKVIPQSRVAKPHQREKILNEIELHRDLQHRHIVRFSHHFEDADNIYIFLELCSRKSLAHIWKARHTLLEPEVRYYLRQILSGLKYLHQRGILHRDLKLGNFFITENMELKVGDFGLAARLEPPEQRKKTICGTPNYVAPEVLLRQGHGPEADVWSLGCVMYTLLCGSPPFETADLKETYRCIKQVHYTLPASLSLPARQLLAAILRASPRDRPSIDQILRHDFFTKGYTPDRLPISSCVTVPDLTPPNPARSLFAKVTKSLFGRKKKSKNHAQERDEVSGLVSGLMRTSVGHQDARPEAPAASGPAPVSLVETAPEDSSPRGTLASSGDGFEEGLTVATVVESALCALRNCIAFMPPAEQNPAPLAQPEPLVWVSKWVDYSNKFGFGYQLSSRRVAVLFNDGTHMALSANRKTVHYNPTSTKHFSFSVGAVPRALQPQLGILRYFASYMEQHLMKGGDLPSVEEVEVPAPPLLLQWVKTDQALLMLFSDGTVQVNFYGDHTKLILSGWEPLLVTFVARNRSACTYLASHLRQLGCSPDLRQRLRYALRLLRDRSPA

[8] = system: 4T1 breast cancer cells; assay: 4T1 breast cancer model in BALB/c mice, tumor tissue immunohistochemistry; format: in vivo
[9] = target: T1, DDR2 (Homo sapiens, UniProt Q16832); assay: Kinase inhibition assay; details: Biochemical IC50, cell-free
T1 sequence (Q16832 22-855): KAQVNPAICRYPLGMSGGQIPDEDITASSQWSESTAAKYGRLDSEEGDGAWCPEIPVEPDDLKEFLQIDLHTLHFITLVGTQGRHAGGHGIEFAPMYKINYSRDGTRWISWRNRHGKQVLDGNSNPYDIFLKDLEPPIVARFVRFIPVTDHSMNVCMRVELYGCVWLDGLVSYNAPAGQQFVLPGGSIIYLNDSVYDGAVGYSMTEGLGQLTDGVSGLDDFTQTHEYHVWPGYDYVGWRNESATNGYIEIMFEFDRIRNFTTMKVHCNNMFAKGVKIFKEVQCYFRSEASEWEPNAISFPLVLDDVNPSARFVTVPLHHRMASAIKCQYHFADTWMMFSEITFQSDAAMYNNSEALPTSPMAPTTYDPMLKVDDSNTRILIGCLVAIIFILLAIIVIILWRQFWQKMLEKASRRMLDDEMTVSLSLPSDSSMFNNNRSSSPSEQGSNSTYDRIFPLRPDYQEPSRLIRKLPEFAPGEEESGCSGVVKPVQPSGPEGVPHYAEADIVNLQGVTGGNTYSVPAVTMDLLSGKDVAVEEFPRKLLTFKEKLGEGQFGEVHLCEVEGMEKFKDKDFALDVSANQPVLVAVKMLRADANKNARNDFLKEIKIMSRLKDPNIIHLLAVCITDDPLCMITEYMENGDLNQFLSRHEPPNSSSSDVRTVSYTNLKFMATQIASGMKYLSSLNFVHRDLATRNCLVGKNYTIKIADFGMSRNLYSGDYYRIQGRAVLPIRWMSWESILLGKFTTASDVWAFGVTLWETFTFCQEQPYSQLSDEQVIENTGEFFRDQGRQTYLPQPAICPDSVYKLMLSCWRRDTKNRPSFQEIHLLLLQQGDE

[10] = system: Molt‐4 cells; assay: Growth inhibition of tumor cells; format: cell-based; details: Homo sapiens, MOLT-4, 120 h, read-out: GI50, growth inhibition
[11] = system: COLO‐320 tumor; assay: COLO‐320 xenograft in SCID mice, tumor tissue analysis; format: in vivo; details: oral 2.5 or 20 mg/kg/day, 12 days
Procedure, shortened: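 COLO-320 cells implanted s.c. in SCID mice; established tumors dosed orally once daily for 12 days at 2.5 or 20 mg/kg/day, with compound suspended in 0.5% (w/v) CMC-Na. Half of each tumor went to histone extraction and western blot for p-H3 (Ser10) vs total H3, with normal colon as comparator. The other half was formalin-fixed and paraffin-embedded for IHC (CD34, p-H3 Ser10, Ki67).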

[12] = target: VEGFR2 (Homo sapiens, UniProt P35968); assay: Western blotting of VEGF-stimulated VEGFR2 phosphorylation in HUVEC; format: cell-based; details: 1 h pre-treatment, VEGF 100 ng/mL 15 min, western blot
Sequence of VEGFR2 (P35968 20-1356): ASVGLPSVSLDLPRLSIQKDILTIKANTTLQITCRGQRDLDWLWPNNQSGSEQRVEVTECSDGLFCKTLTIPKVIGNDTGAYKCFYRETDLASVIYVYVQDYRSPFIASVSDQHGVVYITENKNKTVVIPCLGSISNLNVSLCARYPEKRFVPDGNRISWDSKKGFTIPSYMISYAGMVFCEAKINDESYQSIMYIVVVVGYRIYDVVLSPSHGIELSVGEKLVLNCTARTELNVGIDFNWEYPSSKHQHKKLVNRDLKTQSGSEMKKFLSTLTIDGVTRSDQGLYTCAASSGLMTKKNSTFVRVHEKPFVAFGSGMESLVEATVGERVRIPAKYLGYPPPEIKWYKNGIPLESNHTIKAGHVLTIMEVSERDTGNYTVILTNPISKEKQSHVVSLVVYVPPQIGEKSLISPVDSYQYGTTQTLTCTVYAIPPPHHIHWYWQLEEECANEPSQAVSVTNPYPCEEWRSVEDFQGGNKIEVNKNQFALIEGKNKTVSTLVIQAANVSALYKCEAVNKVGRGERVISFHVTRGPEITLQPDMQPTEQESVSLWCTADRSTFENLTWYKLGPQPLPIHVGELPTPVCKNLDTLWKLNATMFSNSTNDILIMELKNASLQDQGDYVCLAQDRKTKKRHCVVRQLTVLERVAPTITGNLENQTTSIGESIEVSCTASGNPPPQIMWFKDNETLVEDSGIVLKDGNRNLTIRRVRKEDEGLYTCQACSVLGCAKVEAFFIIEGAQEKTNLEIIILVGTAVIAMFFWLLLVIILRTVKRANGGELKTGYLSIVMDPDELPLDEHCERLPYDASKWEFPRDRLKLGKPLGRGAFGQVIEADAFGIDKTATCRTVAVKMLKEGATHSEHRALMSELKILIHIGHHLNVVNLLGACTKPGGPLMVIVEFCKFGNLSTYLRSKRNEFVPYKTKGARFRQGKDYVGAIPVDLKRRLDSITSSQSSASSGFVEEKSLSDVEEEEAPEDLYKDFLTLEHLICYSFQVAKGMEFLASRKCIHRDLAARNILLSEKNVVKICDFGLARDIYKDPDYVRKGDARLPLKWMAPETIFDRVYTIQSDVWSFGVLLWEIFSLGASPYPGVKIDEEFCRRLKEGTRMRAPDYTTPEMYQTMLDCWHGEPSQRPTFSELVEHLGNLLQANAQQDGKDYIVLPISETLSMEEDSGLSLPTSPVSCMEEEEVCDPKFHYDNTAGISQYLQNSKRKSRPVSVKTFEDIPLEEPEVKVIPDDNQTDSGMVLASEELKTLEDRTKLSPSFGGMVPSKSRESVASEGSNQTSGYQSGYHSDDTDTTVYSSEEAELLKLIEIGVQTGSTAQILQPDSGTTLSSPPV
Procedure, shortened: as §1

[13] = system: Molt‐4 cells; assay: Cell cycle analysis by flow cytometry; format: cell-based, human; details: Molt‐4, 3 μM, 24 h; control group 14.9%
[14] = system: Colo‐320 cells; assay: Growth inhibition of tumor cells; format: cell-based; details: Homo sapiens, COLO 320, 120 h, read-out: GI50, growth inhibition
[15] = system: Aurora B; assay: Western blotting of p‐H3; format: cell-based, human; details: Molt‐4 cells, 24 h, western blot, concentrations up to 6 μM
[16] = target: PLK1 (Homo sapiens, UniProt P53350); assay: Kinase inhibition assay; details: Biochemical IC50, cell-free
Sequence of PLK1 (P53350 whole entry): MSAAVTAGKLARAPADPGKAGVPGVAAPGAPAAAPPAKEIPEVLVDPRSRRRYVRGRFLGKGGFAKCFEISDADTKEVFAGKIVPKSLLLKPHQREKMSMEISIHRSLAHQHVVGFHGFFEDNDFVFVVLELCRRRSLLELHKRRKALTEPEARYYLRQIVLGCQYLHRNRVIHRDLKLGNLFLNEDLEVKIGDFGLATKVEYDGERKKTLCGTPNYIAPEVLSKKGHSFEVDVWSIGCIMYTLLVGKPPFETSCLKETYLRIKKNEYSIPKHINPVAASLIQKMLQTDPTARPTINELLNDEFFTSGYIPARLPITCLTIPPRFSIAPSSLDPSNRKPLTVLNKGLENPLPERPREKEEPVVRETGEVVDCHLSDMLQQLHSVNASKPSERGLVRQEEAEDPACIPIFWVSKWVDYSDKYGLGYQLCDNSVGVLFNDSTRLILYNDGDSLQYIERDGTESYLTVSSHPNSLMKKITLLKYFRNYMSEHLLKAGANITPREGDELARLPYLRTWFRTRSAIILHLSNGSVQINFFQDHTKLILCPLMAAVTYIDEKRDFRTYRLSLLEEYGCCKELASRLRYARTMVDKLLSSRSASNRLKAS

[17] = system: A549; assay: Tumor xenograft model; format: in vivo, BALB/c athymic mice; details: oral once daily, 5 to 40 mg/kg
Procedure, shortened: as §2

[18] = target: c‐RAF (Homo sapiens, UniProt P04049, Y340D/Y341D); assay: Kinase inhibition assay; details: Biochemical IC50, cell-free
Sequence of c‐RAF (P04049 306-648 Y340D/Y341D limits assumed): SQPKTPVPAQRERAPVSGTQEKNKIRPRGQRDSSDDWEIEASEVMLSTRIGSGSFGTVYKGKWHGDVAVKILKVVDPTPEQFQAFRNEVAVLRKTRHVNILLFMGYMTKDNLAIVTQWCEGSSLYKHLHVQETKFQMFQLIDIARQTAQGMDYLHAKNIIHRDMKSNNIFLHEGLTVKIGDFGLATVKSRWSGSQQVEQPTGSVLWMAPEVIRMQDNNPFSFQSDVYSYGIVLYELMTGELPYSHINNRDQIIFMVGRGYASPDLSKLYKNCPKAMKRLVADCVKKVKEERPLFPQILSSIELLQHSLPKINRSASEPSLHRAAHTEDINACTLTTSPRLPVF

[19] = immunohistochemistry, vs vehicle

Sequence of CSF‐1R (P07333 20-972): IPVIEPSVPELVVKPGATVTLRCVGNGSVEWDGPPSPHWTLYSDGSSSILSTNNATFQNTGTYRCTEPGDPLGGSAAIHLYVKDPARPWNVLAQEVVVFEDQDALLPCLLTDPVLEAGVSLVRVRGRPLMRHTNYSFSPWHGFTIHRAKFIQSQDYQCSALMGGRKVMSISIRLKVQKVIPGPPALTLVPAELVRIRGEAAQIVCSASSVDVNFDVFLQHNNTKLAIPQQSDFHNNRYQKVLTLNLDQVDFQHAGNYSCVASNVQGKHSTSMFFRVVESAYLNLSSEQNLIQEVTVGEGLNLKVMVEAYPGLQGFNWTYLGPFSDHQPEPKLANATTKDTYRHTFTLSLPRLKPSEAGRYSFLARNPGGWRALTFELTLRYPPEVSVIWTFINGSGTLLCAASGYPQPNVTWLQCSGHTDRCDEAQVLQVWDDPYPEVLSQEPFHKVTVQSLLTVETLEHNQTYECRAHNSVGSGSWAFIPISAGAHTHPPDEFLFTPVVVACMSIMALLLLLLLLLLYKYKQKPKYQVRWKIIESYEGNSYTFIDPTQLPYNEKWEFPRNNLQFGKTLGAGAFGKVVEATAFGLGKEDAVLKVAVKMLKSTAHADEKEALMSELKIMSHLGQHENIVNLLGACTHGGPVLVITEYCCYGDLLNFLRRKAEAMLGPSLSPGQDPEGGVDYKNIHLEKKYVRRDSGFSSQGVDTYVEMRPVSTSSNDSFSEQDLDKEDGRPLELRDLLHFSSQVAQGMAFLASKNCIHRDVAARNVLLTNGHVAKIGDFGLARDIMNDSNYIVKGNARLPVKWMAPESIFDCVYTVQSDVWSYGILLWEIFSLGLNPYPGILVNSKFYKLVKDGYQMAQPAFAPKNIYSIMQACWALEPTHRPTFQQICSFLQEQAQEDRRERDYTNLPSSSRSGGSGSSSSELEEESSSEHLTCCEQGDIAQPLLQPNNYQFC

CSF‐1R phosphorylation induced by M‐CSF [1]: concentration‐dependent inhibition | IC50 [7]: 100 to 500 nM | IC50 [9]: 100 to 500 nM | GI50 [10]: 2140 nM | ligand‐stimulated VEGFR2 tyrosine phosphorylation [12]: concentration‐dependent inhibition | GI50 [14]: 840 nM | IC50 [16]: 100 to 500 nM | IC50 [18]: 100 to 500 nM
Compound: COc1ccc2c(Oc3ccc4c(C(=O)Nc5ccccc5N)cccc4c3)ccnc2c1 [CS2164, N‐(2‐aminophenyl)‐6‐[(7‐methoxy‐4‐quinolinyl)oxy]‐1‐naphthalenecarboxamide]
efficacy compared with sunitinib at 40 mg/kg ([2]; CS2164 at 5 mg/kg oral daily): comparable | tumor growth ([2]; 1 mg/kg): started to demonstrate tumor growth inhibition | tumor growth ([2]; 5 mg/kg): near complete inhibition | number of loops of tubular network structures [3]: significant reductions | total branch lengths of tubular network structures [3]: significant reductions | M‐CSF induced differentiation and proliferation of monocytes [4]: almost complete inhibition | 50% tumor growth inhibition (TGI50) dose [5]: 2.5 mg/kg | 50% tumor growth inhibition (TGI50) dose [6]: 2.5 mg/kg | tissue CD11b^+ macrophage infiltration ([8]; oral 20 mg/kg daily, day 12, immunohistochemistry): decreased | CSF‐1R^+ cells in tumor tissue ([8]; oral 2.5 or 20 mg/kg/day, 12 days, immunohistochemistry): dramatic reduction | vascularization in tumor tissues [11]: decreased vascularization | CD34 staining in tumor tissues ([11]; immunohistochemistry): remarkably reduced | tissue Ki67 staining [11, 19]: substantial dose‐dependent decrease | tissue p‐H3 staining [11, 19]: substantial dose‐dependent decrease | p‐H3 levels in tumor tissue by western blotting ([11]; only tumor tissue, not normal colonic tissue): reduced p‐H3 levels | cells in G2/M phase (of cell cycle phases) [13]: 59.5% | level of p‐H3 (Ser10‐phosphorylated histone 3) [15]: substantial reduction | TGI50 dose [17]: around 5 mg/kg

Compound: CNC(=O)c1cc(Oc2ccc(NC(=O)Nc3ccc(Cl)c(C(F)(F)F)c3)cc2)ccn1 [sorafenib]
cells in G2/M phase (of cell cycle phases) [13]: 13.3%

Compound: CCN(CC)CCNC(=O)c1c(C)[nH]c(/C=C2\C(=O)Nc3ccc(F)cc32)c1C [sunitinib, reference compound]
cells in G2/M phase (of cell cycle phases) [13]: 20.4% | level of p‐H3 (Ser10‐phosphorylated histone 3) [15]: little inhibitory activity
